The values below come from paper PMC10651396 (The Journal of Cell Biology, 2023).

Substitutions are numbered along the chain they refer to. Where no end group is shown, it is not given here.

The test system of one experiment is His-Cap1/2. The experiment can be described thus: GST pulldown of capping protein by GST-CPI motif fusions. The class given is binding, Saccharomyces cerevisiae. Conditions: in words; SDS-PAGE and Coomassie staining; His-Tda2 added with Aim21 fusions. The method in brief: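 Recombinant GST-CPI fusions and His-Cap1/2 were expressed in BL21 codon plus E. coli, affinity-purified, and dialyzed into PBS. GST protein (10 μg) was bound to glutathione Sepharose for 30 min at 4°C. Equimolar His-protein (His-Tda2 also for Aim21) was added for another 30 min. Resin was washed three times in PBS with 0.1–0.5% Triton X-100. Each pulldown was repeated independently.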

For the next experiment, the target named is T1, His-Cap1/2 (CP) (Saccharomyces cerevisiae, UniProt P13517+P28495).
T1 sequence (P28495 1-268): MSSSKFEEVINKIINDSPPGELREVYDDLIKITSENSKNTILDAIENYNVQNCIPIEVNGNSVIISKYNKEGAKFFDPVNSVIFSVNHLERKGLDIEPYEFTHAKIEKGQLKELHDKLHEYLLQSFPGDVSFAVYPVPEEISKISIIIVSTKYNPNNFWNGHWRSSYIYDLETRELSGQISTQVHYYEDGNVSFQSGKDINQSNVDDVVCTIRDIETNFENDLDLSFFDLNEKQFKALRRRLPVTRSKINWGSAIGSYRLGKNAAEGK
T1 sequence (P13517 1-287): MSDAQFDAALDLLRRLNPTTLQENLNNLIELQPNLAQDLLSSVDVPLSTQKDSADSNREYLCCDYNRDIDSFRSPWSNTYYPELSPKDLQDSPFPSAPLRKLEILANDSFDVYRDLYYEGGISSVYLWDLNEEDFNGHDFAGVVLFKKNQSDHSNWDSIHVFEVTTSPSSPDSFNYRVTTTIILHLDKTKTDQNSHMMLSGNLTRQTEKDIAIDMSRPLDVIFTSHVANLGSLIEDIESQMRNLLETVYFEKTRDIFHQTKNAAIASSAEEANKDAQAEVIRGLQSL
The class given is biochemical. Conditions: in words; yeast actin, CP 100 nM, 500 nM peptide.

For another experiment, the target named is T2, His-Cap1/2^D64A (S. cerevisiae, UniProt P28495 1-268; P13517 1-287, D64A).
T2 sequence (looked up) 1: T1 sequence (P28495 1-268)
T2 sequence (looked up) 2: T1 sequence (P13517 1-287) with D64A
The experiment can be described thus: pull-down.

The target of experiment [1] is T3, 6-histidine-tagged actin capping protein (His-Cap1/2) (S. cerevisiae, UniProt P28495 1-268; P13517 1-287).
T3 sequence (looked up) 1: T1 sequence (P28495 1-268)
T3 sequence (looked up) 2: T1 sequence (P13517 1-287)
The experiment can be described thus: pull-down.

In the next experiment the target is T4, His-Cap1/2^D44A (S. cerevisiae, UniProt P28495 1-268; P13517 1-287, D44A).
T4 sequence (looked up) 1: T1 sequence (P28495 1-268)
T4 sequence (looked up) 2: T1 sequence (P13517 1-287) with D44A
The experiment can be described thus: pull-down.

For another experiment, the target named is T5, His-Cap1/2^D88A (S. cerevisiae, UniProt P28495 1-268; P13517 1-287, D88A).
T5 sequence (looked up) 1: T1 sequence (P28495 1-268)
T5 sequence (looked up) 2: T1 sequence (P13517 1-287) with D88A
The experiment can be described thus: pull-down.

The test system of experiment [2] is rabbit skeletal muscle actin. The experiment can be described thus: Pyrene actin polymerization assay, substance alone. The class given is biochemical. Conditions: in words, capping protein 100 nM, 1 µM actin, 20% pyrene-labeled. The method in brief: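 Rabbit skeletal muscle G-actin in G-buffer (pH 8, 0.2 mM ATP) was spun at 100,000 × g for 30 min at 4°C. It was Mg-exchanged (10 mM EGTA, 1 mM MgCl2) for 10 min at room temperature. Polymerization was started with 50 mM KCl, 2 mM MgCl2, 1 mM ATP and 1 mM EGTA (final). Pyrene fluorescence was read over time at ex 365/em 406 nm. Relative rate came from three independent assays, mean ± SEM.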

As for “GST-Inp51: GST fused to Inp51 fragment (874–900) (SIAGPTHSPTPIPEPKRGRKLPPPSSD; also: GST fusion, end not given here)”, the “interaction with His-Cap1/2 in GST pulldown” value in the experiment with His-Cap1/2 is “failed to pull down”.

Consider KETKPLVHPNKNRTRGPRRKLPTRV [Bsp1^CPI], for which the “effect on the capping function of CP” value at His-Cap1/2 (CP) is recorded as “partially inhibited the capping function of CP”.

“KTGPLGGTRRGRGPRGRKLPSKVASVEKIEEDDNTNKIEIFNNWNVSS [Aim21^CPI]”: the “effect on the capping function of CP” value at His-Cap1/2 (CP) is “partially inhibited the capping function of CP”.

SNPDLPNKSNLKFNKPKGPLRKRRT [Twf1^CPI]: the “effect on the capping function of CP” value at His-Cap1/2 (CP) was “had no effect”.

B1: GST-Aim21^CPI (Aim21 491-545) with His-Tda2 (Tda2/Aim21 complex) (complex, S. cerevisiae)
chain 1: QAKTGPLGGTRRGRGPRGRKLPSKVASVEKIEEDDNTNKIEIFNNWNVSSSFSKE
chain 2: MSMQIEIKDGRSDNSPLPERKLVTLIQESYDSLKDDNEINLSTESTSNLLIKLVLEKLEKHSSLYKYIASVTTLNIEGLNEENANFSLKNDIGASWESKKDGIFNYKLEDKNNNECYLITILWLHK
B1: the binding result (in the experiment with His-Cap1/2^D64A; in experiment [1]; with His-Cap1/2^D44A; with His-Cap1/2^D88A) was “binds” throughout.

B2: GST-Bsp1^CPI (Bsp1 552-576) (domain or fragment, S. cerevisiae)
chain: KETKPLVHPNKNRTRGPRRKLPTRV
Consider B2, for which the binding result (with His-Cap1/2^D64A; in experiment [1]; with His-Cap1/2^D44A; in the experiment with His-Cap1/2^D88A) was “binds” each time.

B3: GST-Twf1^CPI (Twf1 308-332) (domain or fragment, S. cerevisiae)
chain: SNPDLPNKSNLKFNKPKGPLRKRRT
Turning to B3, the binding result (with His-Cap1/2^D64A; in experiment [1]; with His-Cap1/2^D44A; with His-Cap1/2^D88A) was “binds” throughout.

B4: CP: 6-histidine–tagged yeast actin capping protein, Cap1/Cap2 heterodimer (protein, UniProt P28495 2-268; P13517 2-287, looked up)
F-actin-capping protein … 1: SSSKFEEVINKIINDSPPGELREVYDDLIKITSENSKNTILDAIENYNVQNCIPIEVNGNSVIISKYNKEGAKFFDPVNSVIFSVNHLERKGLDIEPYEFTHAKIEKGQLKELHDKLHEYLLQSFPGDVSFAVYPVPEEISKISIIIVSTKYNPNNFWNGHWRSSYIYDLETRELSGQISTQVHYYEDGNVSFQSGKDINQSNVDDVVCTIRDIETNFENDLDLSFFDLNEKQFKALRRRLPVTRSKINWGSAIGSYRLGKNAAEGK
F-actin-capping protein … 2: SDAQFDAALDLLRRLNPTTLQENLNNLIELQPNLAQDLLSSVDVPLSTQKDSADSNREYLCCDYNRDIDSFRSPWSNTYYPELSPKDLQDSPFPSAPLRKLEILANDSFDVYRDLYYEGGISSVYLWDLNEEDFNGHDFAGVVLFKKNQSDHSNWDSIHVFEVTTSPSSPDSFNYRVTTTIILHLDKTKTDQNSHMMLSGNLTRQTEKDIAIDMSRPLDVIFTSHVANLGSLIEDIESQMRNLLETVYFEKTRDIFHQTKNAAIASSAEEANKDAQAEVIRGLQSL
modifications: His6 tag
Turning to B4, the entries for the “ability to cap actin filaments” value in experiment [2] (listed as CP^1*) and in experiment [2] (listed as CP^2*) were “no ability to cap actin filaments” and “equivalent capping ability to CP”, respectively.
